Data reported in ChEMBL document CHEMBL1122631, “2,3,4,4a,5,9b-Hexahydro-1H-indeno[1,2-b]pyridines: potential antidepressants” (J Med Chem, 1984).
Where “and” joins values, the source holds several entries; their conditions need not be identical. Equal entries are not always repeated.

How the values were obtained:
Mus musculus [1] = experiment: Antidepressant activity was measured by the prevention of tetrabenazine (TBZ) induced ptosis in mice after intraperitoneal administration of the compound.; format: functional; conditions: ip
In short: (§1)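 Mice given compound ip in 1% methylcellulose (10 mL/kg), 30 min before tetrabenazine 40 mg/kg base ip; solvent+TBZ control per test. Ptosis scored 30 min after TBZ (+1 min) as 100/50/0% (closed/half/open), not normalized.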

[2] = Acute toxicity in mice, after intraperitoneal administration.; format: organism-based; conditions: mouse, in vivo, ip
In short: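 Mice, groups of 10, given compound suspended in 1% methylcellulose ip at 10 mL/kg, then housed with food and water ad libitum. Observed hourly up to 6 h; deaths recorded at 24 and 48 h.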

[3] = Therapeutic index (TI), ratio of LD50 and ED50 (TBZ) in mice after i.p. administration; conditions: mouse, in vivo, ip
[4] = Partition coefficient (logP); format: physicochemical; conditions: octanol/water
Rattus norvegicus [5] = organism: Rattus norvegicus; experiment: Compound was tested for inhibition of uptake of [14C]5-HT (5-HT) into rat whole brain, in vitro.; format: functional
In short: (§2)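 Rat brain synaptosomes (Whittaker method) incubated with labelled monoamine (1 × 10^-7 mol final) at 37 °C with or without drug. [14C]NE and [14C]5-HT uptake in Krebs-Henseleit bicarbonate pH 7.4 with 11 mmol glucose; [3H]DA uptake in phosphate buffer, corpus striatum synaptosomes. Time: 5 min whole brain, 10 min hypothalamus. Nonspecific binding at 0 °C; membrane filtration, scintillation counting; IC50 from 3–4 concentrations, at least triplicate.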

Rattus norvegicus [6] = organism: Rattus norvegicus; experiment: Compound was tested for inhibition of uptake of [14C]norepinephrine (NE) into rat brain hypothalamus, in vitro.; format: functional; in short: as §2
Rattus norvegicus [7] = organism: Rattus norvegicus; experiment: Compound was tested for inhibition of uptake of [3H]dopamine (DA) into rat corpus striatum, in vitro.; format: functional; in short: as §2
Rattus norvegicus [8] = experiment: Ability to inhibit re uptake of [14C]-5-HT in synaptosomes from rat whole brain, was determined 1 h after intraperitoneal administration of 80 mg of compound.; format: functional
In short: (§3)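 Ex vivo/in vitro: rats dosed orally or ip, killed 1 h later; whole-brain synaptosomes from a pool of n=3 rats; [14C]NE or [14C]5-HT uptake (Krebs-Henseleit bicarbonate, pH 7.4, 11 mmol glucose; 1 × 10^-7 mol labelled amine, 37 °C, 5 min), filtration, scintillation counting; quadruplicate determinations, mean ± SD as % of control-animal uptake.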

Rattus norvegicus [9] = experiment: Ability to inhibit re uptake of [14C]5-HT in synaptosomes from rat whole brain, was determined 1 h after peroral administration of 80 mg of compound.; format: functional, organism-based; in short: as §3
Rattus norvegicus [10] = experiment: Ability to inhibit re uptake of [14C]norepinephrine in synaptosomes from rat whole brain, was determined 1 hr after peroral administration of 80 mg of compound.; format: functional; in short: as §3
Mus musculus [11] = experiment: Prevention of tetrabenazine induced ptosis in mice following i.p. administration.; format: functional; conditions: ip; in short: as §1
Rattus norvegicus [12] = experiment: Ability to inhibit re uptake of [14C]norepinephrine in synaptosomes from rat whole brain, was determined 1 h after peroral administration of 80 mg of compound.; format: functional, organism-based; in short: as §3
Mus musculus [13] = experiment: Prevention of tetrabenazine (TBZ)-induced ptosis in mice after intraperitoneal administration.; format: functional, organism-based; in short: as §1
[14] = Compound was tested for acute toxicity in mice, after intravenous administration of the compound.; format: organism-based; conditions: mouse, in vivo
Rattus norvegicus [15] = experiment: Ability to inhibit re uptake of [14C]norepinephrine in synaptosomes from rat whole brain, was determined 1 hr after intraperitoneal administration of 80 mg of compound.; format: functional; in short: as §3
Mus musculus [16] = experiment: Prevention of tetrabenazine (TBZ) induced ptosis in mice after intraperitoneal administration; b denotes 'No activity detected up to a dose of one-fifth of the LD ip in mice; format: functional, organism-based; in short: as §1
Mus musculus [17] = experiment: Enhancement of spontaneous motor activity (SMA) in mice after oral administration of 1 mg/kg of the compound. Accumulated motility counts during second hour of observation, was reported.; format: functional
Mus musculus [18] = organism: Mus musculus; experiment: Percent enhancement of spontaneous motor activity (SMA) was observed. Accumulated motility counts during second hour of observation, was reported.; format: functional
Mus musculus [19] = experiment: Enhancement of spontaneous motor activity (SMA) in mice after oral administration of 1 mg/kg of the compound. Accumulated motility counts during first hour of observation, was reported.; format: functional
Mus musculus [20] = organism: Mus musculus; experiment: Percent enhancement of spontaneous motor activity (SMA) was observed. Accumulated motility counts during first hour of observation, was reported.; format: functional
Mus musculus [21] = organism: Mus musculus; experiment: Percent enhancement of spontaneous motor activity (SMA) was observed. Accumulated motility counts during one hour of observation, was reported.; format: functional
Mus musculus [22] = experiment: Enhancement of spontaneous motor activity (SMA) in mice after oral administration of 0.3 mg/kg of the compound. Accumulated motility counts during second hour of observation, was reported.; format: functional

Structure (SMILES) | ED50 (Mus musculus [1]) | LD50 [2] | selectivity ratio [3] | IC50 (Rattus norvegicus [5]) | IC50 (Rattus norvegicus [6]) | IC50 (Rattus norvegicus [7]) | ED50 (Mus musculus [11]) | other results
c1ccc2c(c1)[C@@H](c1ccncc1)[C@@H]1CCCN[C@H]21 | 2 mg/kg | 20 mg/kg | 10 | – | – | – | – | –
Nc1ccc([C@@H]2c3cc(O)ccc3[C@H]3NCCC[C@@H]23)cc1 | – | 150 mg/kg | 1500 | 1.6 µM | 0.015 µM | 0.046 µM | 0.1 mg/kg | logP [4]: 1.91; Uptake (Rattus norvegicus [8]): > 90%; Uptake (Rattus norvegicus [9]): > 90%; Uptake (Rattus norvegicus [10]): > 90%
Cc1ccc([C@@H]2c3ccccc3[C@@H]3[C@H]2CCCN3C)cc1 | – | 232 mg/kg | 77 | > 100 µM | 0.065 µM | 0.09 µM | 3 mg/kg | logP [4]: 3.83; Uptake (Rattus norvegicus [12]): > 90% (2×) and 76.3%; Uptake (Rattus norvegicus [8]): > 90%; Uptake (Rattus norvegicus [9]): > 90% (2×) and 88.1%
CCCN1CCC[C@H]2[C@H](c3ccccc3)c3ccccc3[C@H]21 | – | 24 mg/kg | 30 | > 100 µM | 0.41 µM | 0.11 µM | 0.8 mg/kg | –
COc1cc2c(cc1OC)[C@H]1NCCC[C@H]1[C@H]2c1cccnc1 | – | – | – | – | – | – | – | ED50 (Mus musculus [13]): No activity detected up to a dose of 1/5 LD50 ip in mice; LD50 [14]: 30 mg/kg
COc1ccc([C@@H]2c3ccccc3[C@@H]3[C@H]2CCCN3C)cc1 | 5 mg/kg | 95 mg/kg | 19 | – | – | – | – | –
Oc1ccc([C@@H]2c3ccccc3[C@H]3NCCC[C@@H]23)cc1 | 2 mg/kg | 30 mg/kg | 15 | – | – | – | – | –
CCCCOc1ccc([C@@H]2c3ccccc3[C@H]3NCCC[C@@H]23)cc1 | 1 mg/kg | 46 mg/kg | 46 | – | – | – | – | –
Cc1ccc([C@@H]2c3cc(O)ccc3[C@H]3NCCC[C@@H]23)cc1 | 1 mg/kg | 67 mg/kg | 67 | 0.28 µM | 0.031 µM | 0.017 µM | – | logP [4]: 3.13; Uptake (Rattus norvegicus [12]): > 90%; Uptake (Rattus norvegicus [8]): > 90% and 84.9%; Uptake (Rattus norvegicus [9]): 90.4% and 86.9%; Uptake (Rattus norvegicus [15]): 68.2% and 62%
Nc1ccc([C@H]2c3ccccc3[C@H]3NCCC[C@@H]23)cc1 | – | 20 mg/kg | – | 20 µM | 0.18 µM | 0.33 µM | 3 mg/kg | –
COc1ccc2c(c1)[C@H](c1ccc(C(C)C)cc1)[C@@H]1CCCN[C@H]21 | – | 37 mg/kg | – | – | – | – | – | ED50 (Mus musculus [16]): No activity detected up to a dose of 1/5 LD50 ip in mice
CCCCOc1ccc([C@@H]2c3ccccc3[C@@H]3[C@H]2CCCN3C)cc1 | 10 mg/kg | 134 mg/kg | 14 | – | – | – | – | –
CN1CCC[C@H]2[C@H](c3ccc(O)cc3)c3ccccc3[C@H]21 | 5 mg/kg | 178 mg/kg | 36 | – | – | – | – | –
CN1CCC[C@H]2[C@H](c3ccc(N)cc3)c3ccccc3[C@H]21 | – | 50 mg/kg | 500 | ~100 µM | 0.11 µM | 0.24 µM | 0.1 mg/kg | –
CN1CCC[C@H]2[C@H](c3ccccc3)c3ccccc3[C@H]21 | – | 74 mg/kg | 185 | ~100 µM | 0.012 µM | 0.1 µM | 0.4 mg/kg | –
c1ccc([C@@H]2c3ccccc3[C@H]3NCCC[C@@H]23)cc1 | – | 27 mg/kg | 39 | ~100 µM | 0.018 µM | 0.02 µM | 0.7 mg/kg | –
Cc1ccc([C@@H]2c3cc(O)ccc3[C@H]3NCCC[C@@H]23)cc1N | 3 mg/kg | 210 mg/kg | 70 | 0.43 µM | 0.04 µM | 0.1 µM | – | logP [4]: 2.33; Uptake (Rattus norvegicus [12]): > 90% and 83.5% and 88.1%; Uptake (Rattus norvegicus [8]): > 90%; Uptake (Rattus norvegicus [9]): > 90%; Uptake (Rattus norvegicus [15]): 80% and > 90% and 87.7%
Cc1ccc([C@H]2c3cc(O)ccc3[C@H]3NCCC[C@@H]23)cc1N | 10 mg/kg | 67 mg/kg | – | – | – | – | – | –
Nc1ccc([C@@H]2c3ccccc3[C@H]3NCCC[C@@H]23)cc1 | – | 50 mg/kg | 500 | > 100 µM | 0.0074 µM | 0.044 µM | 0.1 mg/kg | Basis motility (Mus musculus [17]): 12001; Basis motility (Mus musculus [18]): -7; Exploration motility (Mus musculus [19]): 7924; Exploration motility (Mus musculus [20]): -4; Exploration motility (Mus musculus [21]): 116; Basis motility (Mus musculus [22]): 5501
